Results reported in ChEMBL document CHEMBL1123311, “Synthesis and antitumor and antiviral properties of 5-halo- and 5-(trifluoromethyl)-2'-deoxyuridine 3',5'-cyclic monophosphates and neutral triesters” (1986).
In brackets after ≈: the same amount, converted by molar mass.

Tests used:
[1] = system: Human alphaherpesvirus 2; experiment: Evaluation of antiviral activity against Herpes simplex virus type 2 (HSV-2) strain 196.; format: functional
Summary of the method: (§1)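 Virus-induced cytopathogenicity scored in primary rabbit kidney cell cultures. Value is the minimum concentration reducing cytopathogenicity by 50%. Cytotoxicity on uninfected cells was read as the minimal concentration causing a microscopically detectable change in normal cell morphology, tested up to 400 μg/mL.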

[2] = system: Human alphaherpesvirus 2; experiment: Evaluation of antiviral activity against Herpes simplex virus type 2 (HSV-2) strain G; format: functional; summary of the method: as §1
[3] = system: Human alphaherpesvirus 2; experiment: Evaluation of antiviral activity against Herpes simplex virus type 2 (HSV-2) strain Lyons; format: functional; summary of the method: as §1
[4] = system: Human alphaherpesvirus 1; experiment: Evaluation of antiviral activity against Herpes simplex virus type 1 (HSV-1) strain F; format: functional; summary of the method: as §1
[5] = system: Human alphaherpesvirus 1; experiment: Evaluation of antiviral activity against Herpes simplex virus type 1 (HSV-1) strain McIntyre; format: functional; summary of the method: as §1
[6] = system: L1210; experiment: Evaluation of antitumor activity against mutant murine leukemia L1210 cells; format: functional; conditions: Mus musculus, read-out: ID50 (the source's name)
Summary of the method: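 Proliferation of mutant murine leukemia L1210/BdUrd cells, selected from parental L1210/0 for growth in 260 μg/mL 5-bromo-2'-deoxyuridine. Value is the dose inhibiting proliferation by 50%.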

[7] = system: L1210; experiment: Evaluation of cytostatic activity by using antitumor assays against murine leukemia L1210 cells; format: functional; conditions: Mus musculus, read-out: ID50 (the source's name)
[8] = system: Vesicular stomatitis virus; experiment: Evaluation of antiviral activity against Vesicular stomatitis virus.; format: functional; summary of the method: as §1
[9] = system: Vaccinia virus; experiment: Evaluation of antiviral activity against Vaccinia virus; format: functional; conditions: Orthopoxvirus vaccinia; summary of the method: as §1
[10] = system: Raji; experiment: Evaluation of antitumor activity against thymidine kinase deficient Raji cell line; format: functional; conditions: Homo sapiens, read-out: ID50 (the source's name)
[11] = target: Thymidylate synthase (Mus musculus) (UniProt P07607); experiment: Compound was evaluated for the inhibition of L1210 Thymidylate synthase
Sequence of Thymidylate synthase (Mus musculus) (P07607 whole entry, looked up): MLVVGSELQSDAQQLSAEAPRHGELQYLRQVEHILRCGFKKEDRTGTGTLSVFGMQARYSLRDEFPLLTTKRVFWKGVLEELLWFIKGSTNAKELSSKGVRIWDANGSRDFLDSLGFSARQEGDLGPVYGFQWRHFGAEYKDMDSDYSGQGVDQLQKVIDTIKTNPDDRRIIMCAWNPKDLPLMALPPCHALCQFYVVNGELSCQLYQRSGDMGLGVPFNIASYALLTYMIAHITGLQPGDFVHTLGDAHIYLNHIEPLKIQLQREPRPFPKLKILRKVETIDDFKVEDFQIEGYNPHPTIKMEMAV
Summary of the method: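 Thymidylate (dTMP) synthetase inhibition measured with a partially purified extract of L1210 cells as the enzyme source.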

[12] = species: Homo sapiens; experiment: Evaluation for antitumor activity against human lymphoblast Raji cells; format: functional; conditions: for IC50: Homo sapiens, Raji, read-out: ID50 (the source's name)
[13] = system: Human alphaherpesvirus 1; experiment: Evaluation of antiviral activity against Herpes simplex virus type 1 (HSV-1) strain KOS.; format: functional; summary of the method: as §1
[14] = target: Thymidylate synthase (Mus musculus) (UniProt P07607); experiment: Compound was evaluated for the inhibition of L1210 thymidylate synthetase (L1210 dTMP)
Summary of the method: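 Enzyme source was a partially purified extract of murine leukemia L1210 cells. The dTMP synthetase assay followed an earlier published method, and no reaction conditions are given here.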

Structure (SMILES) | MIC50 [1] [µg/mL] | MIC50 [2] [µg/mL] | MIC50 [3] [µg/mL] | MIC50 [4] [µg/mL] | MIC50 [5] [µg/mL] | IC50 [6] [µg/mL] | IC50 [7] [µg/mL] | MIC50 [8] [µg/mL] | MIC50 [9] [µg/mL] | IC50 [10] [µg/mL] | Ki/Km [11] | IC50 [12] [µg/mL] | MIC50 [13] [µg/mL] | ID50 [12] [µg/mL] | Ki/Km [14]
N.O=c1[nH]c(=O)n([C@H]2C[C@@H]3O[PH](O)(O)OC[C@H]3O2)cc1C(F)(F)F | 40 | 10 | 10 | 20 | 10 | 22 | 0.116 | > 400 | 0.4 | ≥ 500 | 30.4 | 1.81 | 10 | – | –
O=c1[nH]c(=O)n([C@H]2C[C@H](O)[C@@H](COP(=O)(O)O)O2)cc1F [5-FLUORODEOXYURIDYLATE] | 100 (≈ 307 µM) | 7 (≈ 21.5 µM) | 20 (≈ 61.3 µM) | 10 (≈ 30.7 µM) | 10 (≈ 30.7 µM) | 3 (≈ 9.2 µM) | 0.003 (≈ 0.0092 µM) | > 200 | 0.2 (≈ 0.613 µM) | 2.41 (≈ 7.39 µM) | 0.018 | 0.013 (≈ 0.0399 µM) | 10 (≈ 30.7 µM) | – | –
O=c1[nH]c(=O)n([C@H]2C[C@H](O)[C@@H](COP(=O)(O)O)O2)cc1/C=C/Br | > 400 | 20 (≈ 48.4 µM) | 100 (≈ 242 µM) | 0.02 (≈ 0.0484 µM) | 0.02 (≈ 0.0484 µM) | – | – | > 400 | 7 (≈ 16.9 µM) | – | – | – | 0.02 (≈ 0.0484 µM) | – | –
O=c1[nH]c(=O)n([C@H]2C[C@H](O)[C@@H](CO)O2)cc1Br [BROXURIDINE] | 0.2 (≈ 0.651 µM) | 0.2 (≈ 0.651 µM) | 0.07 (≈ 0.228 µM) | 0.2 (≈ 0.651 µM) | 0.2 (≈ 0.651 µM) | > 1000 | 33.8 (≈ 110 µM) | > 400 | 0.07 (≈ 0.228 µM) | > 1000 | – | 17.5 (≈ 57 µM) | 0.2 (≈ 0.651 µM) | – | –
COP1(=O)OC[C@H]2O[C@@H](n3cc(Br)c(=O)[nH]c3=O)C[C@@H]2O1 (some centres not stated) | > 200 | > 200 | 70 (≈ 183 µM) | > 200 | > 200 | > 100 | > 100 | > 200 | 10 (≈ 26.1 µM) | > 100 | – | > 100 | > 200 | – | –
O=c1[nH]c(=O)n([C@H]2C[C@@H]3OP(=O)(OCc4ccccc4)OC[C@H]3O2)cc1I (some centres not stated) | 70 (≈ 138 µM) | 20 (≈ 39.5 µM) | 7 (≈ 13.8 µM) | 7 (≈ 13.8 µM) | 20 (≈ 39.5 µM) | > 100 | > 100 | > 200 | 2 (≈ 3.95 µM) | > 100 | – | > 100 | 20 (≈ 39.5 µM) | 69 (≈ 136 µM) | –
O=c1[nH]c(=O)n([C@H]2C[C@H](O)[C@@H](CO)O2)cc1I [IDOXURIDINE] | 0.4 (≈ 1.13 µM) | 0.2 (≈ 0.565 µM) | 0.1 (≈ 0.282 µM) | 0.2 (≈ 0.565 µM) | 0.2 (≈ 0.565 µM) | > 500 | 16 (≈ 45.2 µM) | > 400 | 0.2 (≈ 0.565 µM) | > 500 | – | 8 (≈ 22.6 µM) | 0.2 (≈ 0.565 µM) | – | –
O=c1[nH]c(=O)n([C@H]2C[C@H](O)[C@@H](CO)O2)cc1C(F)(F)F [TRIFLURIDINE] | 1 (≈ 3.38 µM) | 0.6 (≈ 2.03 µM) | 1 (≈ 3.38 µM) | 0.7 (≈ 2.36 µM) | 0.7 (≈ 2.36 µM) | 47 (≈ 159 µM) | 0.006 (≈ 0.0203 µM) | > 40 | 0.2 (≈ 0.675 µM) | 180 (≈ 608 µM) | – | 0.15 (≈ 0.506 µM) | 0.7 (≈ 2.36 µM) | – | –
O=c1[nH]c(=O)n([C@H]2C[C@H](O)[C@@H](COP(=O)(O)O)O2)cc1Br | 0.2 (≈ 0.517 µM) | 0.2 (≈ 0.517 µM) | 0.07 (≈ 0.181 µM) | 0.2 (≈ 0.517 µM) | 0.2 (≈ 0.517 µM) | 457 (≈ 1180 µM) | 34.6 (≈ 89.4 µM) | > 400 | 0.07 (≈ 0.181 µM) | > 1000 | 2.16 | 26 (≈ 67.2 µM) | 0.2 (≈ 0.517 µM) | – | –
N.O=c1[nH]c(=O)n([C@H]2C[C@@H]3O[PH](O)(O)OC[C@H]3O2)cc1F | ≥ 400 | ≥ 300 | ≥ 200 | > 400 | > 400 | 7.4 | 0.06 | > 400 | 1.5 | 19 | – | 0.164 | > 400 | – | 38
O=c1[nH]c(=O)n([C@H]2C[C@H](O)[C@@H](CO)O2)cc1/C=C/Br [BRIVUDINE] | 70 (≈ 210 µM) | 4 (≈ 12 µM) | 7 (≈ 21 µM) | 0.02 (≈ 0.06 µM) | 0.07 (≈ 0.21 µM) | – | – | > 400 | 4 (≈ 12 µM) | – | – | – | 0.02 (≈ 0.06 µM) | – | –
N.O=c1[nH]c(=O)n([C@H]2C[C@@H]3O[PH](O)(O)OC[C@H]3O2)cc1Br | 20 | 2 | 2 | 2 | 2 | > 1000 | 457 | > 400 | 1 | > 1000 | > 354 | 224 | 2 | – | –
O=c1[nH]c(=O)n([C@H]2C[C@H](O)[C@@H](CO)O2)cc1F [FLOXURIDINE] | 150 (≈ 609 µM) | 8 (≈ 32.5 µM) | 10 (≈ 40.6 µM) | 8 (≈ 32.5 µM) | 4 (≈ 16.2 µM) | 1.8 (≈ 7.31 µM) | 0.02 (≈ 0.0812 µM) | > 200 | 0.1 (≈ 0.406 µM) | 1.55 (≈ 6.3 µM) | – | 0.004 (≈ 0.0162 µM) | 6 (≈ 24.4 µM) | – | –
N.O=c1[nH]c(=O)n([C@H]2C[C@@H]3O[PH](O)(O)OC[C@H]3O2)cc1I | 20 | 10 | 7 | 2 | 7 | > 500 | ≥ 500 | > 400 | 2 | > 500 | > 355 | 54 | 2 | – | –
O=c1[nH]c(=O)n([C@H]2C[C@H](O)[C@@H](CO)O2)cc1Cl [CHLORODEOXYURIDINE] | 2 (≈ 7.61 µM) | 1 (≈ 3.81 µM) | 2 (≈ 7.61 µM) | 0.7 (≈ 2.67 µM) | 2 (≈ 7.61 µM) | 339 (≈ 1290 µM) | 21.3 (≈ 81.1 µM) | > 400 | 0.2 (≈ 0.761 µM) | > 1000 | – | 8.54 (≈ 32.5 µM) | 2 (≈ 7.61 µM) | – | –
O=c1[nH]c(=O)n([C@H]2C[C@H](O)[C@@H](COP(=O)(O)O)O2)cc1C(F)(F)F | 0.7 (≈ 1.86 µM) | 0.7 (≈ 1.86 µM) | 0.6 (≈ 1.59 µM) | 0.7 (≈ 1.86 µM) | 0.4 (≈ 1.06 µM) | 38 (≈ 101 µM) | 0.017 (≈ 0.0452 µM) | > 400 | 0.2 (≈ 0.532 µM) | 212 (≈ 564 µM) | 0.061 | 0.169 (≈ 0.449 µM) | 0.7 (≈ 1.86 µM) | – | –
